Measured values published in ChEMBL document CHEMBL1914385, “Isolation, structure, and biological activities of Fellutamides C and D from an undescribed Metulocladosporiella (Chaetothyriales) using the genome-wide Candida albicans fitness test” (J Nat Prod, 2011).
In brackets after ≈: the same amount, converted by molar mass. Activity calls are given as the source filed them. No cut-off for these calls is given here. Non-standard residues stand in square brackets, D forms with d. Residues, ends and D or L forms follow the SMILES beside them. *: point of attachment. Myristoyl = CCCCCCCCCCCCCC(=O)*; Leu(ol) = CC(C)C[C@H](N)CO

Key:
Candida albicans [1] = test: Antifungal activity against Candida albicans at 200 ug/ml after 24 hrs by NCCLS M27-P broth macrodilution method; type: functional, organism-based
Candida albicans [2] = test: Antifungal activity against Candida albicans after 24 hrs by NCCLS M27-P broth macrodilution method; type: functional
Candida albicans [3] = test: Antifungal activity against Candida albicans harboring heterozygous deletion of orf19.4088/NUP188 after 24 hrs by NCCLS M27-P broth macrodilution method; type: functional
Candida albicans [4] = test: Antifungal activity against Candida albicans harboring heterozygous deletion of orf19.5378/SCL1 after 24 hrs by NCCLS M27-P broth macrodilution method; type: functional
Candida albicans [5] = test: Antifungal activity against Candida albicans harboring heterozygous deletion of orf19.3168/RPN8 after 24 hrs by NCCLS M27-P broth macrodilution method; type: functional
Candida albicans [6] = test: Antifungal activity against Candida albicans harboring heterozygous deletion of PRE4/orf19.4230 after 24 hrs by NCCLS M27-P broth macrodilution method; type: functional
Candida albicans [7] = test: Antifungal activity against Candida albicans 2323 after 24 hrs by NCCLS M27-P broth macrodilution method; type: functional; conditions: Candida albicans, 2323, 24 h
In short: (§1)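 MIC panel run in the fitness-test medium (modified RPMI), following an earlier published MIC method.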

Candida tropicalis = test: Antifungal activity against Candida tropicalis MY1012 after 24 hrs by NCCLS M27-P broth macrodilution method; type: functional; conditions: MY1012, 24 h; in short: as §1
Nakaseomyces glabratus = test: Antifungal activity against Candida glabrata MY1381 after 24 hrs by NCCLS M27-P broth macrodilution method; type: functional; conditions: MY1381, 24 h; in short: as §1
Clavispora lusitaniae = test: Antifungal activity against Candida lusitaniae MY1396 after 24 hrs by NCCLS M27-P broth macrodilution method; type: functional; conditions: MY1396, 24 h; in short: as §1
Pichia kudriavzevii = test: Antifungal activity against Candida krusei ATCC 6258 after 24 hrs by NCCLS M27-P broth macrodilution method; type: functional; conditions: ATCC 6258, 24 h; in short: as §1
Candida parapsilosis = test: Antifungal activity against Candida parapsilosis ATCC 22019 after 24 hrs by NCCLS M27-P broth macrodilution method; type: functional; conditions: Lodderomyces parapsilosis, ATCC 22019, 24 h; in short: as §1
Aspergillus fumigatus = test: Antifungal activity against Aspergillus fumigatus MF5668 after 24 hrs by NCCLS M27-P broth macrodilution method; type: functional; conditions: MF5668, 24 h; in short: as §1
[8] = test system: Trichophyton mentagrophytes; test: Antifungal activity against Trichophyton mentagrophytes MF7004 after 24 hrs by NCCLS M27-P broth macrodilution method; type: functional; conditions: MF7004, 24 h; in short: as §1
Staphylococcus aureus = test: Antibacterial activity against Staphylococcus aureus MB2865; type: functional
Candida albicans [9] = test: Antifungal activity against wild-type Candida albicans at 0.01 to 10 ug/mL after 24 hrs by NCCLS M27-P broth macrodilution method; type: functional, organism-based
Candida albicans [10] = test: Antifungal activity against Candida albicans harboring heterozygous deletion of PRE4/orf19.4230 at 0.01 to 10 ug/mL after 24 hrs by NCCLS M27-P broth macrodilution method; type: functional, organism-based
PC-3 = test: Growth inhibition of human PC3 cells; type: functional, cell-based
In short: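 PC-3 cells treated for 48 h across an 8-point dose series (final 50 000, 12 500, 3125, 781.3, 195.3, 48.8, 12.2, 3.1 nM). Viable cell mass was measured by ATP luminescence (Vialight) to give IC50.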

Candida albicans [11] = test: Ratio of gliotoxin IC50 to compound IC50 for Candida albicans 26S proteasome
Candida albicans [12] = test: Ratio of lactacystin IC50 to compound IC50 for Candida albicans 26S proteasome
[13] = Inhibition of Candida albicans 26S proteasome
In short: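 Chymotrypsin-like proteasome activity measured by luminogenic Proteasome-Glo assay, with modifications. Used whole-cell extracts of exponential-phase C. albicans, about 10⁶ cell equivalents per assay.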

A549 = test: Growth inhibition of human A549 cells at 3.1 to 50000 nM
Candida albicans [14] = test: Antifungal activity against wild-type Candida albicans at 10 ug/mL after 24 hrs by NCCLS M27-P broth macrodilution method; type: functional, organism-based
Candida albicans [15] = test: Antifungal activity against Candida albicans harboring heterozygous deletion of PRE4/orf19.4230 at 10 ug/mL after 24 hrs by NCCLS M27-P broth macrodilution method; type: functional, organism-based

In the case of `CC(=O)N[C@@H](CSC(=O)[C@]1([C@@H](O)C(C)C)NC(=O)[C@H](C)[C@@H]1O)C(=O)O`, the Activity (Candida albicans [1]) is reported as “inactive”.

`CCCCCCCCCCC[C@@H](O)CC(=O)N[C@@H](CC(N)=O)C(=O)N[C@H](C(=O)N[C@H](C=O)CC(C)C)C(O)CC(N)=O` (stereo partly specified) [FELLUTAMIDE D] gave an MIC (Candida albicans [2]) of 1.25 µg/mL (≈ 2.08 µM), an MIC (Candida albicans [3]) of 10 µg/mL (≈ 16.7 µM) and an MIC (Candida albicans [4]) of 10 µg/mL (≈ 16.7 µM). For the same compound, the MIC (Candida albicans [5]) was 10 µg/mL (≈ 16.7 µM), the MIC (Candida albicans [6]) was 10 µg/mL (≈ 16.7 µM) and the MIC (Candida albicans [7]) was 16 µg/mL (≈ 26.7 µM). The MIC (Candida tropicalis) was 8 µg/mL (≈ 13.3 µM), the MIC (Nakaseomyces glabratus) was 8 µg/mL (≈ 13.3 µM) and the MIC (Clavispora lusitaniae) was 32 µg/mL (≈ 53.4 µM). The MIC (Pichia kudriavzevii) was 8 µg/mL (≈ 13.3 µM), the MIC (Candida parapsilosis) was 8 µg/mL (≈ 13.3 µM) and the MIC (Aspergillus fumigatus) was 32 µg/mL (≈ 53.4 µM). For the same compound, the MIC [8] was greater than 32 µg/mL, the MIC (Staphylococcus aureus) was greater than 32 µg/mL and the Activity (Candida albicans [9]) was “Active”. For the same compound, the Activity (Candida albicans [10]) was “Active”, the IC50 (PC-3) was 160 nM and the Ratio IC50 (Candida albicans [11]) was 10. For the same compound, the Ratio IC50 (Candida albicans [12]) was 10, the IC50 [13] was 0.2 µg/mL (≈ 0.333 µM) and the “growth inhibition (GI)” value (A549) was “inactive”.

In the case of `CCCCCCCCCCCCCC(=O)N[C@@H](CC(N)=O)C(=O)N[C@@H](CCC(N)=O)C(=O)N[C@H](C=O)CC(C)C` (Myristoyl-Asn-Gln-Leu-aldehyde), the Activity (Candida albicans [9]) is reported as “Active” and the Activity (Candida albicans [10]) is reported as “Active”.

Work on `CCCCCCCCCCC[C@@H](O)CC(=O)N[C@@H](CC(N)=O)C(=O)N[C@H](C(=O)N[C@H](C=O)C(C)C)C(O)CC(N)=O` (stereo partly specified) [FELLUTAMIDE C] yielded an MIC (Candida albicans [2]) of 1.25 µg/mL (≈ 2.13 µM), an MIC (Candida albicans [3]) of 2.5 µg/mL (≈ 4.27 µM) and an MIC (Candida albicans [4]) of 2.5 µg/mL (≈ 4.27 µM). It also gave an MIC (Candida albicans [5]) of 2.5 µg/mL (≈ 4.27 µM), an MIC (Candida albicans [6]) of 2.5 µg/mL (≈ 4.27 µM) and an MIC (Candida albicans [7]) of 4 µg/mL (≈ 6.83 µM). For the same compound, the MIC (Candida tropicalis) was 4 µg/mL (≈ 6.83 µM), the MIC (Nakaseomyces glabratus) was 4 µg/mL (≈ 6.83 µM) and the MIC (Clavispora lusitaniae) was 16 µg/mL (≈ 27.3 µM). The MIC (Pichia kudriavzevii) was 4 µg/mL (≈ 6.83 µM), the MIC (Candida parapsilosis) was 2 µg/mL (≈ 3.41 µM) and the MIC (Aspergillus fumigatus) was 16 µg/mL (≈ 27.3 µM). It also gave an MIC [8] greater than 32 µg/mL, an MIC (Staphylococcus aureus) greater than 32 µg/mL and an IC50 (PC-3) of 440 nM. The Ratio IC50 (Candida albicans [11]) was 10, the Ratio IC50 (Candida albicans [12]) was 10 and the IC50 [13] was 0.2 µg/mL (≈ 0.341 µM). The “growth inhibition (GI)” value (A549) was “inactive”.

With `CN1C(=O)[C@]23CC4=CC=C[C@H](O)[C@H]4N2C(=O)[C@@]1(CO)SS3` [GLIOTOXIN] the MIC (Candida albicans [2]) was 4 µg/mL (≈ 12.3 µM).

With `CCCCCCCCCCCCCC(=O)N[C@@H](CC(N)=O)C(=O)N[C@@H](CCC(N)=O)C(=O)N[C@H](CO)CC(C)C` (Myristoyl-Asn-Gln-[Leu(ol)]) the Activity (Candida albicans [14]) was “inactive” and the Activity (Candida albicans [15]) was “inactive”.
